{"data": "Results collected from several papers", "note": "Each line is one published result; the experiments were not run side by side."}
{"Compound": "CN1CCN(C2CCN(c3nccc4[nH]c(-c5cc(F)cc(F)c5)nc34)CC2)CC1", "test system": "mouse, blood", "conditions": "intravenous, 2 mg/kg", "AUC(0-t)": "1.95 µM·h"}
{"Compound": "NC(=O)c1cc(Oc2ccc(NC(=O)Nc3ccc(Cl)c(C(F)(F)F)c3)c(F)c2)cc[n+]1[O-]", "test system": "mouse, plasma", "conditions": "oral, 10 mg/kg, single dose", "AUC(0-t)": "65 ng·h/mL"}
{"Compound": "CC(C)OC(=O)c1sc(Nc2ncccn2)nc1-c1cnccn1", "test system": "male CD-1 mouse, plasma", "conditions": "oral, 2.5 mg/kg", "AUC(0-t)": "54 ng·h/mL"}
{"Compound": "CN1CCN(c2nccc3nc(-c4ccc(F)c(F)c4)[nH]c23)CC1", "test system": "mouse, blood", "conditions": "intravenous, 2 mg/kg", "AUC(0-t)": "3.58 µM·h"}
{"Compound": "CCOc1ccc(Cc2cc([C@@H]3O[C@H](CO)[C@@H](O)[C@H](O)[C@H]3O)ccc2Cl)cc1", "test system": "male C57BL/6 mouse, plasma", "conditions": "oral, 1 mg/kg", "AUC(0-t)": "457 ng·h/mL"}
{"Compound": "COc1ccc2nc(-c3ccccn3)c(N(C)c3ccc(F)cc3)n2c1", "test system": "male CD-1 mouse, plasma", "conditions": "oral, 50 mg/kg, fasted", "AUC(0-t)": "953 ng·h/mL"}
{"Compound": "COc1ccc2nccc(N3CCc4c(cc(Cn5ccnc5)cc4-c4cn(C)nc4C(F)(F)F)C3=O)c2c1", "test system": "male CD-1 mouse, plasma", "conditions": "oral, 10 mg/kg", "AUC(0-t)": "2080 ng·h/mL"}
{"Compound": "Cc1c2c(n(-c3ccc(Cl)cc3Cl)c1-c1ccc(OS(=O)(=O)CCC(F)(F)F)cc1)CCN(N1CCCCC1)C2=O", "test system": "mouse, plasma", "conditions": "oral, 6 µmol/kg, single dose", "AUC(0-t)": "3.6 µM·h"}
{"Compound": "FC(F)(F)Oc1ccc(Nc2cc(-c3cn[nH]c3)ncn2)cc1", "test system": "male BALB/c mouse, plasma", "conditions": "oral, 20 mg/kg", "AUC(0-t)": "6110 ng·h/mL"}
{"Compound": "Fc1ccc(-c2nc3c(N4CCC(CN5CCOCC5)CC4)nccc3[nH]2)cc1F", "test system": "BALB/c mouse, blood", "conditions": "oral, 20 mg/kg", "AUC(0-t)": "34.6 µM·h"}
{"Compound": "Cc1c(C(=O)NN2CCCCC2)nc(-c2ccc(Cl)cc2Cl)n1-c1ccc(OS(=O)(=O)CCC(F)(F)F)cc1", "test system": "mouse, plasma", "conditions": "oral, 20 µmol/kg, single dose", "AUC(0-t)": "6.3 µM·h"}
{"Compound": "CCc1cc(C(=O)NC)c2nccc(N3CCc4c(cc(Cn5ccnc5)cc4-c4cn(C)nc4C(F)(F)F)C3=O)c2c1", "test system": "male CD-1 mouse, plasma", "conditions": "oral, 50 mg/kg", "AUC(0-t)": "122000 ng·h/mL"}
{"Compound": "Cc1ccc(NC(=O)c2ccc(CN3CCN(C)CC3)cc2)cc1Nc1nccc(-c2cncc(-c3oncc3C)c2)n1", "test system": "male C57BL/6 mouse, plasma", "conditions": "oral, 100 mg/kg/day", "AUC(0-t)": "37800 ng·h/mL"}
{"Compound": "CN1CCN(C(=O)CN[C@@H]2C[C@H]2c2ccc(OCc3ccccc3)cc2)CC1", "test system": "mouse, plasma", "conditions": "intraperitoneal, 10 mg/kg", "AUC(0-t)": "1660 ng·h/mL"}
{"Compound": "COc1nc(-c2cc(C)c(N[C@@H](C)c3c(F)cc(F)cc3F)nn2)ccc1-n1cnc(C)c1", "test system": "male CD-1 mouse, plasma", "conditions": "intravenous, 1 mg/kg, single dose", "AUC(0-t)": "2500 ng·h/mL"}
{"Compound": "CC[C@H](C)[C@@H]1NC(=O)[C@@](C)(NC(=O)[C@H](CCCNC(=N)N)NC(=O)[C@H](CC(C)C)NC(=O)[C@@H](NC(=O)[C@H](CCC(N)=O)NC(=O)[C@H](CC(C)C)NC(C)=O)[C@@H](C)O)CCCC=CCCC[C@@](C)(C(=O)N[C@@H](CC(C)C)C(=O)N[C@@H](Cc2ccc3ccccc3c2)C(N)=O)NC(=O)[C@H](CCCNC(=N)N)NC(=O)[C@H](CCC(N)=O)NC1=O", "test system": "male BALB/c mouse, plasma", "conditions": "intravenous, 5 mg/kg", "AUC(0-t)": "124000 ng·h/mL"}
{"Compound": "CC(C)(Nc1nc(-c2ccccn2)nc2ccccc12)c1ccccn1", "test system": "female BALB/c mouse, plasma", "conditions": "intravenous, 1 mg/kg", "AUC(0-t)": "1450 ng·h/mL"}
{"Compound": "NS(=O)(=O)c1ccc(-c2cc(Nc3ccc(OC(F)(F)F)cc3)ncn2)cc1", "test system": "male BALB/c mouse, plasma", "conditions": "oral, 20 mg/kg", "AUC(0-t)": "9390 ng·h/mL"}
{"Compound": "CN1CCC(N2CCN(c3nccc4[nH]c(-c5ccc(F)c(F)c5)nc34)CC2)CC1", "test system": "BALB/c mouse, blood", "conditions": "oral, 20 mg/kg", "AUC(0-t)": "6.63 µM·h"}
{"Compound": "C=CC(=O)N1CC2CC(n3nc(-c4ccc(C(=O)Nc5ccccn5)cc4)c4c(N)ncnc43)CC2C1 (stereo not shown)", "test system": "SCID mouse, plasma", "conditions": "oral, 5 mg/kg", "AUC(0-t)": "1120 ng·h/mL"}
{"Compound": "Cc1nc(-c2cnc(NC(C)C)n(C)c2=O)ccc1Oc1ccnc(-c2cnn(C)c2)c1", "test system": "female mouse, plasma", "conditions": "oral, 3.75 mg/kg, single dose", "AUC(0-t)": "29000 ng·h/mL"}
{"Compound": "Cn1ccnc1N1CCN(CC2CCN(c3nccc4[nH]c(-c5cc(F)cc(F)c5)nc34)CC2)CC1", "test system": "BALB/c mouse, blood", "conditions": "oral, 20 mg/kg", "AUC(0-t)": "19 µM·h"}
{"Compound": "CN1CCC[C@H](CN2c3ccccc3Sc3ccccc32)C1.Cl", "test system": "mouse, plasma", "conditions": "oral, 64 mg/kg, single dose", "AUC(0-t)": "6010 ng·h/mL"}
{"Compound": "COc1nc(-c2cc(C)c(N[C@@H](C)c3ccc(F)cc3)nn2)ccc1-n1cnc(C)c1", "test system": "male CD-1 mouse, plasma", "conditions": "intravenous, 1 mg/kg, single dose", "AUC(0-t)": "4020 ng·h/mL"}
{"Compound": "CN1CCN(CC2CCN(c3cncc4[nH]c(-c5cc(F)cc(F)c5)nc34)CC2)CC1", "test system": "mouse, blood", "conditions": "oral, 10 mg/kg", "AUC(0-t)": "3.57 µM·h"}
{"Compound": "CS(=O)(=O)CCNCc1ccc(-c2ccc3ncnc(Nc4ccc(OCc5cccc(F)c5)c(Cl)c4)c3c2)o1", "test system": "nude mouse, plasma", "conditions": "oral, 100 mg/kg, single dose", "AUC(0-t)": "97500 ng·h/mL"}
{"Compound": "CSc1cc(Oc2ccnc3[nH]c(=O)cnc23)ccc1NC(=O)Nc1cc(C(C)(C)C)nn1-c1ccccc1", "test system": "BALB/c mouse, plasma", "conditions": "oral, 10 mg/kg", "AUC(0-t)": "275 µM·h"}
{"Compound": "COc1nc(-c2cc(C)c(N[C@@H](C)c3cc(F)cc(F)c3)nn2)ccc1-n1cnc(C)c1", "test system": "male CD-1 mouse, plasma", "conditions": "oral, 5 mg/kg, single dose", "AUC(0-t)": "9560 ng·h/mL"}
{"Compound": "CC(C)(C)c1cc(NC(=O)Nc2ccc(Oc3ccnc4[nH]c(=O)cnc34)cc2F)n(-c2ccccc2)n1", "test system": "BALB/c mouse, plasma", "conditions": "intravenous, 2 mg/kg", "AUC(0-t)": "154 µM·h"}
{"Compound": "Cc1nc2ccc(F)cc2n1-c1nc(N)c(F)c(Nc2ccc(C(F)(F)F)cc2)n1", "test system": "nude mouse, plasma", "conditions": "oral, 10 mg/kg", "AUC(0-t)": "19300 ng·h/mL"}
{"Compound": "CNCCN(C)c1cc(C#N)cc(CCc2cc(C)cc(N)n2)c1", "test system": "male BALB/c mouse, plasma", "conditions": "intravenous, 2 mg/kg", "AUC(0-t)": "180 ng·h/mL"}
{"Compound": "COc1cc(OC)c2nccc(N3CCc4c(cc(Cn5ccnc5)cc4-c4cn(C)nc4C(F)(F)F)C3=O)c2c1", "test system": "male CD-1 mouse, plasma", "conditions": "intravenous, 3 mg/kg", "AUC(0-t)": "803 ng·h/mL"}
{"Compound": "COc1ccc(C(O)COc2ccc(-c3csc(-c4ccc(OCC(O)c5ccc(OC)c(OC)c5)cc4)n3)cc2)cc1OC (stereo not shown)", "test system": "C57BL/6 mouse, plasma", "conditions": "oral, 75 mg/kg", "AUC(0-t)": "73000 ng·h/mL"}
{"Compound": "CNC(=O)c1cc(Oc2ccc(NC(=O)Nc3ccc(Cl)c(C(F)(F)F)c3)c(F)c2)cc[n+]1[O-]", "test system": "mouse, plasma", "conditions": "oral, 10 mg/kg, single dose", "AUC(0-t)": "1930 ng·h/mL"}
{"Compound": "CNC(=O)c1cc(OC)cc2c(N3CCc4c(cc(Cn5ccnc5)cc4-c4cn(C)nc4C(F)(F)F)C3=O)ccnc12", "test system": "male CD-1 mouse, plasma", "conditions": "oral, 50 mg/kg", "AUC(0-t)": "144000 ng·h/mL"}
{"Compound": "O=S(=O)(c1ccc(-c2ccc3nccc(Nc4ccncn4)c3c2)cc1)N1CCOCC1", "test system": "female BALB/c mouse, plasma", "conditions": "intraperitoneal, 10 mg/kg", "AUC(0-t)": "9510 ng·h/mL"}
{"Compound": "Cc1ccc2cncc(N3CCc4c(cc(Cn5ccnc5)cc4-c4cn(C)nc4C(F)(F)F)C3=O)c2c1", "test system": "male CD-1 mouse, plasma", "conditions": "oral, 10 mg/kg", "AUC(0-t)": "4420 ng·h/mL"}
{"Compound": "CCOC(=O)c1sc(Nc2ncccn2)nc1-c1ccccn1", "test system": "male CD-1 mouse, plasma", "conditions": "oral, 10 mg/kg", "AUC(0-t)": "195 ng·h/mL"}
{"Compound": "C[C@H]1[C@@H](O)O[C@@H]2O[C@@]3(C)CC[C@H]4[C@H](C)CC[C@@H]1[C@@]24OO3", "test system": "female SCID mouse, plasma", "conditions": "oral, 60 mg/kg", "AUC(0-t)": "382 ng·h/mL"}
{"Compound": "CCc1cc(OC)c2nccc(N3CCc4c(cc(Cn5ccnc5)cc4-c4cn(C)nc4C(F)(F)F)C3=O)c2c1", "test system": "male CD-1 mouse, plasma", "conditions": "oral, 150 mg/kg", "AUC(0-t)": "224000 ng·h/mL"}
